From ChEMBL document CHEMBL1144435, “Effects of positional and geometrical isomerism on the biological activity of some novel oxazolidinones” (2005)
≈ marks a conversion by molar mass, not a printed value.

Legend:
[1] = test system: Staphylococcus aureus; experiment: In vitro minimum inhibitory concentration of compound against Methicillin-sensitive Staphylococcus aureus ATCC 29213; format: functional
In short: (§1)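 Broth microdilution per NCCLS guidelines. Doubling dilutions from 32-1 µg/mL in Mueller Hinton medium. Final inoculum 1-5 × 10^5 cfu/mL. Plates incubated overnight in ambient air at 35 °C. Linezolid and streptomycin run as controls.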

[2] = test system: Staphylococcus aureus; experiment: In vitro minimum inhibitory concentration of compound against Staphylococcus aureus ATCC 49951 (Smith); format: functional; in short: as §1
[3] = test system: Enterococcus faecium; experiment: In vitro minimum inhibitory concentration against vancomycin-resistant Enterococcus faecium NCTC 12202; format: functional; in short: as §1
[4] = test system: Mycolicibacterium smegmatis; experiment: In vitro minimum inhibitory concentration of compound against Mycobacterium smegmatis MTCC 006; format: functional
[5] = test system: Enterococcus faecalis; experiment: In vitro minimum inhibitory concentration against Enterococcus faecalis ATCC 29212; format: functional; in short: as §1
[6] = test system: Enterococcus faecalis; experiment: In vitro minimum inhibitory concentration against vancomycin-resistant Enterococcus faecalis NCTC 12201; format: functional; in short: as §1
[7] = test system: Staphylococcus aureus; experiment: In vitro minimum inhibitory concentration of compound against Methicillin-resistant Staphylococcus aureus ATCC 33591

Structure (SMILES)	MIC [1] [µg/mL]	MIC [2] [µg/mL]	MIC [3] [µg/mL]	MIC [4] [µg/mL]	MIC [5] [µg/mL]	MIC [6] [µg/mL]	MIC [7] [µg/mL]
CC(=O)NC[C@H]1CN(c2ccc(/C=C(\C#N)c3nc4ccccc4s3)cc2)C(=O)O1	> 32	> 32	> 32	> 32	> 32	> 32	
CC(=O)NC[C@H]1CN(c2ccc(/C=C(\C#N)c3nc4ccccc4n3C)cc2)C(=O)O1	> 32	> 32	> 32	> 32	> 32	> 32	
CN[C@@H]1[C@H](O[C@H]2[C@H](O[C@H]3[C@H](O)[C@@H](O)[C@H](N=C(N)N)[C@@H](O)[C@@H]3N=C(N)N)O[C@@H](C)[C@]2(O)C=O)O[C@@H](CO)[C@H](O)[C@H]1O [STREPTOMYCIN]	4 (≈ 6.88 µM)	2 (≈ 3.44 µM)	32 (≈ 55 µM)	0.5 (≈ 0.86 µM)	> 32	> 32	> 32
CC(=O)NC[C@H]1CN(c2ccc(/C=C(\C#N)c3nc4ccccc4[nH]3)cc2)C(=O)O1	> 32	> 32	> 32	> 32	> 32	> 32	
CC(=O)NC[C@H]1CN(c2ccc(/C=C(\C#N)c3nc4ccccc4o3)cc2)C(=O)O1	> 32	> 32	> 32	> 32	> 32	> 32	
CC(=O)NC[C@H]1CN(c2ccc(/C=C(\C#N)n3nnc4ccccc43)cc2)C(=O)O1	16 (≈ 39.8 µM)	16 (≈ 39.8 µM)	32 (≈ 79.5 µM)	> 32	32 (≈ 79.5 µM)	32 (≈ 79.5 µM)	16 (≈ 39.8 µM)
CC(=O)NC[C@H]1CN(c2ccc(N3CCOCC3)c(F)c2)C(=O)O1 [LINEZOLID]			2 (≈ 5.93 µM)	2 (≈ 5.93 µM)			
C/C(S)=N/C[C@H]1CN(c2ccc(/C=C(\C#N)n3nc4ccccc4n3)cc2)C(=O)O1	2 (≈ 4.78 µM)	2 (≈ 4.78 µM)	4 (≈ 9.56 µM)	> 32	4 (≈ 9.56 µM)	4 (≈ 9.56 µM)	2 (≈ 4.78 µM)
CC(=O)NC[C@H]1CN(c2ccc(/C=C(\C#N)n3cnc4ccccc43)cc2)C(=O)O1	16 (≈ 39.9 µM)	16 (≈ 39.9 µM)	32 (≈ 79.7 µM)	> 32	32 (≈ 79.7 µM)	32 (≈ 79.7 µM)	16 (≈ 39.9 µM)
CC(=O)NC[C@H]1CN(c2ccc(/C=C(/C#N)n3nnc4ccccc43)cc2)C(=O)O1	> 32	> 32	> 32	> 32	> 32	> 32	> 32
CC(=O)NC[C@H]1CN(c2ccc(/C=C(\C#N)n3nc4ccccc4n3)c(F)c2)C(=O)O1	8 (≈ 19 µM)	16 (≈ 38.1 µM)	32 (≈ 76.1 µM)	> 32	32 (≈ 76.1 µM)	32 (≈ 76.1 µM)	16 (≈ 38.1 µM)
CC(=O)NC[C@H]1CN(c2ccc(/C=C(\C#N)n3nc4ccccc4n3)cc2)C(=O)O1	8 (≈ 19.9 µM)	8 (≈ 19.9 µM)	8 (≈ 19.9 µM)	> 32	8 (≈ 19.9 µM)	8 (≈ 19.9 µM)	8 (≈ 19.9 µM)
